Experimental findings from ChEMBL document CHEMBL1127079, “Substituted chromenes as potent, orally active 5-lipoxygenase inhibitors” (J Med Chem, 1993) are described below.

Test [1] can be described thus: Duration of action is where maximum inhibition of LTB4 formation is achieved at 1 mg/kg po. Further details: dose 1 mg/kg. The following applies: Canis lupus familiaris. It counts as functional, organism-based. Put shortly: (§1)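 Beagle dogs (8–15 kg, fasted 16–18 h, water allowed) dosed by oral intubation as suspension in 3% cornstarch/0.33% Tween 80/5% PEG 400 in water, 5 mL/kg. Jugular blood at -1, 0, 0.25, 0.5, 1, 3, 6, 9, 24 h; 1-mL aliquots stimulated 15 min at 37 °C with A23187 100 μM plus fMLP 10 μM (final); plasma LTB4 by RIA. DA read graphically: time from maximum inhibition to 50% of maximum.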

Test [2] deals with T1, Polyunsaturated fatty acid 5-lipoxygenase (Homo sapiens) (UniProt P09917).
T1 sequence (whole entry): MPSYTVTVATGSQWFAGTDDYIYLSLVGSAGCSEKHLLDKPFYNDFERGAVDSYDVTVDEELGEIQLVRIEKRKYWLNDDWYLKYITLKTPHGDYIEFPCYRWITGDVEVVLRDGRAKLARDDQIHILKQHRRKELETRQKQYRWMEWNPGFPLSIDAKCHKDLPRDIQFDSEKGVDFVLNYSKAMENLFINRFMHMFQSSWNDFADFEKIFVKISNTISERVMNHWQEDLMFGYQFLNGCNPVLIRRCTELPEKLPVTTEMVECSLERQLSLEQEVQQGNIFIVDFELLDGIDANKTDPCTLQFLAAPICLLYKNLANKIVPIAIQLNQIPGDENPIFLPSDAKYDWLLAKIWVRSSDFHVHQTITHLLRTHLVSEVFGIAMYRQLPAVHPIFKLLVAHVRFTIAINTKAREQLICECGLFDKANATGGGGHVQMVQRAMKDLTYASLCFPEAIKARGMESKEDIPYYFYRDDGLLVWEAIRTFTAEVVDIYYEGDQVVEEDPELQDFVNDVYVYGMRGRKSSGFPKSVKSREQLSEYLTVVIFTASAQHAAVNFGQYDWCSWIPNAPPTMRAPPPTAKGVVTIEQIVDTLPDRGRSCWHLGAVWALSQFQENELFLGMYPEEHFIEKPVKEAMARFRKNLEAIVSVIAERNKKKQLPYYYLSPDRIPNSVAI
The test can be described thus: Ex vivo inhibition of LTB4 production by measurement of A-23187-stimulated LTB-4 production in dog blood at 1 mg/kg po. It counts as functional, organism-based. Further details: dose 1 mg/kg. The following applies: Canis lupus familiaris, target entry is the homologue from another species. In outline: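 Fasted beagles (8–15 kg) dosed orally by intubation, suspension in 3% cornstarch with 0.33% Tween 80 and 5% PEG 400, 5 mL/kg. Blood at -1, 0, 0.25–24 h stimulated ex vivo with A23187 100 μM + fMLP 10 μM final, 15 min, 37 °C; plasma LTB4 by RIA; percent inhibition relative to mean predose (-1, 0 h) values.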

Test [3] concerns Arachidonate 5-lipoxygenase (Canis lupus familiaris). Briefly: Ex vivo inhibition of LTB-4 determined by measurement of A-23187-stimulated LTB-4 production in dog blood at 3 mg/kg po. The following applies: target entry is the homologue from another species.
The nature of test [4]: Duration of action where maximum inhibition of LTB4 formation is achieved at 1 mg/kg iv. Type of test: functional, organism-based. Further details: dose 1 mg/kg. The following applies: Canis lupus familiaris. Put shortly: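 Beagle dogs (8–15 kg, fasted) given iv bolus in forearm in DMA/PEG 400 (25:75), 0.1 mL/kg. Blood at -1, 0, 0.08, 0.25, 0.5, 1, 3, 6, 9, 24 h; aliquots stimulated with A23187 100 μM + fMLP 10 μM final, 15 min, 37 °C; plasma LTB4 by RIA. DA taken graphically from maximum inhibition to 50%-of-maximum level.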

Test [5] has as its target T1, Polyunsaturated fatty acid 5-lipoxygenase (Homo sapiens). The test can be described thus: Ex vivo inhibition of LTB-4 determined by measurement of A-23187-stimulated LTB-4 production in dog blood at 1 mg/kg iv. Type of test: functional, organism-based. The arrangement: dose 1 mg/kg. In outline: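 Beagles (8–15 kg, fasted 16–18 h) given iv forearm bolus in DMA/PEG 400 (25:75), 0.1 mL/kg. Jugular blood (serine/heparin) sampled -1 to 24 h; 1-mL aliquots stimulated with A23187 100 μM + fMLP 10 μM final for 15 min at 37 °C, one aliquot unstimulated. Plasma LTB4 by RIA; inhibition versus mean of -1 and 0 h predose values.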

Test [6] has as its system Arachidonate 5-lipoxygenase (Canis lupus familiaris). Briefly: Ex vivo inhibition of LTB-4 determined by measurement of A-23187-stimulated LTB-4 production in dog blood at 10 mg/kg po. As to conditions: target entry is the homologue from another species.
Test [7] can be described thus: Duration of action where maximum inhibition of LTB4 formation is achieved at 10 mg/kg po. It counts as functional, organism-based. The arrangement: dose 10 mg/kg. As to conditions: Canis lupus familiaris. In outline: as §1
In test [8] the target is T2, Polyunsaturated fatty acid lipoxygenase ALOX12 (Homo sapiens, UniProt P18054).
T2 sequence (P18054 whole entry): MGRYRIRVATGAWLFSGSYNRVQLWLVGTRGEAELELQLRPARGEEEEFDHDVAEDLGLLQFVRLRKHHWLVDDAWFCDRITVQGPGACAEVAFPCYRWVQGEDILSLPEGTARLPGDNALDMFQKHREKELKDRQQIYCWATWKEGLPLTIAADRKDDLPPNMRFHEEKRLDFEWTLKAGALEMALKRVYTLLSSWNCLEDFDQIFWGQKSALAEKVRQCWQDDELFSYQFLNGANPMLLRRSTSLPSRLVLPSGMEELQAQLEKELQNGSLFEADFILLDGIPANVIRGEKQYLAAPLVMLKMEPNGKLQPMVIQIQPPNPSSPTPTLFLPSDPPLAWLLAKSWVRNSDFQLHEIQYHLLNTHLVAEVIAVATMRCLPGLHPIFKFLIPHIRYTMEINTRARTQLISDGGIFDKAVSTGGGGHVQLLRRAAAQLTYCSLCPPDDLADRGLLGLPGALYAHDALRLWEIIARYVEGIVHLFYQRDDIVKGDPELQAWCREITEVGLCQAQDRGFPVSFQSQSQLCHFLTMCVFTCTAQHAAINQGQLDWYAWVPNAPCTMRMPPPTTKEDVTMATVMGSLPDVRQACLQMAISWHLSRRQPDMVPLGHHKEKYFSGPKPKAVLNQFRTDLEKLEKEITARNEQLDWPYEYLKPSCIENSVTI
The test can be described thus: Inhibitory concentration against human platelet 12-lipoxygenase. Type of test: functional. Put shortly:
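Cytoplasmic fraction of lysed human platelets, diluted to give 50% AA conversion, preincubated with inhibitor 5 min at 37 °C in 0.1 M Tris-HCl pH 8.0 with 1 mM glutathione and 10 μM indomethacin. 1-[14C]AA added, 15 min at 37 °C; 12-HETE separated by TLC and counted.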

Test [9] can be described thus: Duration of action where maximum inhibition of LTB4 formation is achieved at 1 mg/kg po. Type of test: functional, organism-based. The arrangement: dose 1 mg/kg. As to conditions: Canis lupus familiaris. Put shortly: as §1
Test [10] can be described thus: Duration of action where maximum inhibition of LTB4 formation is achieved at 3 mg/kg po. It counts as functional, organism-based. The arrangement: dose 3 mg/kg. As to conditions: Canis lupus familiaris. In outline: as §1
The target in test [11] is T3, Prostaglandin G/H synthase (cyclooxygenase) (Ovis aries, UniProt P05979+P79208).
T3 sequence (P05979 whole entry): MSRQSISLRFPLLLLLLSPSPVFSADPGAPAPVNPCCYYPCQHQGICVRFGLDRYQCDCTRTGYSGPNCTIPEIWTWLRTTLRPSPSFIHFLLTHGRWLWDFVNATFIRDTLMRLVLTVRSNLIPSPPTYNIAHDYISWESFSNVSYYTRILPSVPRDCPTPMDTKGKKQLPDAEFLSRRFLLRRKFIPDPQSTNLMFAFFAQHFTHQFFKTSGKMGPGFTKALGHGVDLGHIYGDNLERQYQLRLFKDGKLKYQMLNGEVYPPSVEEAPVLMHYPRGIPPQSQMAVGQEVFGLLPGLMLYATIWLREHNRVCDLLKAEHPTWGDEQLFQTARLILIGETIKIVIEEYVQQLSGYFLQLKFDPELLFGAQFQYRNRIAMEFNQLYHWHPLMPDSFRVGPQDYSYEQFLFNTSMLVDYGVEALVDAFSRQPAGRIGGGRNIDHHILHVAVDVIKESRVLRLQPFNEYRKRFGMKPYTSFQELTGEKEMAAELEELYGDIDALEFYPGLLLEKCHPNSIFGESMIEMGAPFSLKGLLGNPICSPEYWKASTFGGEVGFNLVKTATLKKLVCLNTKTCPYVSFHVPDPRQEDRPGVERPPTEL
T3 sequence (P79208 whole entry): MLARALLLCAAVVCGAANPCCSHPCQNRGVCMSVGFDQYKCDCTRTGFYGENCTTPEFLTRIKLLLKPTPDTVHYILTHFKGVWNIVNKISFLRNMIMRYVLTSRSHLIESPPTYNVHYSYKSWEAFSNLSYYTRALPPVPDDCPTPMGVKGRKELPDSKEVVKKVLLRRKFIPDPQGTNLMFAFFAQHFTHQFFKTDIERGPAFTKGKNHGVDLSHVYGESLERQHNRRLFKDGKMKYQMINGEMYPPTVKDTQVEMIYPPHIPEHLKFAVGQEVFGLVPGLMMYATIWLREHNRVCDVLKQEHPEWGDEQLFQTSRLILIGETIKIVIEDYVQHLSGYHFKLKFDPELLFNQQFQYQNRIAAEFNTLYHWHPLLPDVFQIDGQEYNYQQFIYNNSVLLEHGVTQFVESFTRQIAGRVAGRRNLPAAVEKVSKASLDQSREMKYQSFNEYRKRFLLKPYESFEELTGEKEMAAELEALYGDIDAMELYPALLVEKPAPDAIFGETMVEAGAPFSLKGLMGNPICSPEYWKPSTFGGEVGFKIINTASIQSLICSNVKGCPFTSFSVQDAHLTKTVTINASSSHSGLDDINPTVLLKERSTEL
The test can be described thus: Inhibitory concentration against sheep seminal vesicle Prostaglandin G/H synthase. It counts as functional, tissue-based. In outline:
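Lyophilized sheep seminal vesicle microsomes as cyclooxygenase source; conversion of [14C]AA to PGE2 with compounds over a wide concentration range in 0.1 M Tris-HCl pH 8.4 (or 1% ethanol). PGs extracted into ethyl acetate, separated by TLC, PGE2 zones counted by scintillation.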

As to `C=CCNC(=O)N(O)CC1=Cc2cc(Oc3ccccc3)ccc2OC1`, the Duration in test [1] turned out to be 4.2 h. The inhibition in [2] came out at 80%.
Turning to `NC(=O)N(O)CC1=Cc2cc(OCc3ccccc3)ccc2OC1`, the inhibition in [3] is > 95%; in test [5], > 95%; in test [6], > 95%; in test [2], 59%. Also, the Duration was 19 h in test [4], 5 h in test [1] and > 6 h in [7].
For the compound `CC(c1cc2ccccc2s1)N(O)C(N)=O` (stereo not drawn) [ZILEUTON], half-maximal inhibition in test [8] (IC50) was put at 55000 nM.
In turn, `CC1Oc2ccc(OCc3ccccc3)cc2C=C1CN(O)C(N)=O` (stereo not drawn) came in with a Duration in [9] of 2.8 h. This compound also returned an inhibition in test [2] of 91%.
Regarding `CCCNC(=O)N(O)CC1=Cc2cc(Oc3ccccc3)ccc2OC1`, the Duration in [4] was 8.1 h. Also, the inhibition in [5] was > 95%.
As to `CC1Oc2ccc(Oc3ccccc3)cc2C=C1CN(O)C(N)=O` (stereo not drawn), the Duration in test [9] was 9 h; in test [4], 5 h. Further, the inhibition in test [5] and in test [2] was > 95% in each case.
For `CNC(=O)N(O)CC1=Cc2cc(Oc3ccccc3)ccc2OC1`, the Duration was 11 h in [9] and 8.4 h in test [4]. The inhibition in test [5] and in [2] was > 95% each time.
On to `NC(=O)N(O)CC1=Cc2cc(Oc3ccc(F)cc3)ccc2OC1`, for which the inhibition in test [5] and in test [2] was > 95% throughout. The Duration in test [1] came to 13 h.
For `COc1ccc2c(c1)C=C(CN(O)C(N)=O)CO2`, the Duration in test [4] was 1.2 h; in [7] it was > 6 h.
For the compound `NC(=O)N(O)CC1=Cc2cc(Br)ccc2OC1`, in [6], the inhibition is > 95%. The Duration in test [7] was determined as 3.8 h.
Turning to `NC(=O)N(O)CC1COc2ccc(Oc3ccccc3)cc2C1` (stereo not drawn), the Duration in [9] was determined as 4.8 h; in [4], 7.4 h. Besides, the inhibition in [5] and in [2] was > 95% in each case.
As to `NC(=O)N(O)CC1=Cc2cc(Oc3ccccc3)ccc2OC1`, the Duration in [10] was 35 h; in [1], 14 h. Also, the IC50 in test [8] is 640 nM. The inhibition in test [5] and in [2] was > 95% each time.
For `CCCCCCOc1ccc2c(c1)C=C(CN(O)C(N)=O)CO2`, in [3], the inhibition came to 60%. Further, in test [10], the Duration stood at 2.2 h.
The compound `CC1(C)Oc2ccc(Oc3ccccc3)cc2C=C1CN(O)C(N)=O` yielded a Duration in [9] of 2.6 h. Besides, the inhibition in test [2] is 65%.
In the case of `CCNC(=O)N(O)CC1=Cc2cc(Oc3ccccc3)ccc2OC1`, the results for the Duration in test [9] and in [4] were 3.8 h and 5.1 h, respectively. In addition, the results for the inhibition in [5] and in test [2] were > 95% and 60%, respectively.
In the case of `NC(=O)N(O)CC1=Cc2cc(-c3ccccc3)ccc2OC1`, the Duration in test [9] turned out to be 1 h. Also, the inhibition in [2] was 60%.
For the compound `NC(=O)N(O)CC1=Cc2cc(OCc3ccc(C(F)(F)F)cc3)ccc2OC1`, the Duration is 3 h in [4] and > 6 h in test [7]. The values for the inhibition in [5] and in test [6] were 82% and > 95%, respectively.
With `NC(=O)N(O)CC1=Cc2cc(OCCCc3ccccc3)ccc2OC1`, the figures for the inhibition in test [3] and in test [2] were > 95% and > 90%, respectively. Besides, the Duration is 4 h in test [9] and > 6 h in test [10].
On to `CNC(=O)N(O)CC1=Cc2cc(Oc3ccc(F)cc3)ccc2OC1`, for which the Duration in [10] is 42 h; in test [4], 20 h; in [1], 15 h. For the same compound, the results for the half-maximal inhibitory concentration (IC50) in test [8] and in test [11] were 410 nM and > 100000 nM, respectively. Also, the inhibition in test [5] and in test [2] was > 95% throughout.
